# Calls of active or inactive are those of the source. The rule behind the calls is not given here.
# Experiments:
# [1] = AUC (0.25 to 4 hrs) in CD1 mouse plasma at 5 mg/kg, ip administered as single dose at 4 hrs; format: ADME, organism-based; parameters: time 0.25-4 hr, dose 5 mg/kg, route intraperitoneal
# Summary of the method: (§1)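 CD1 mice received one i.p. dose of 5 mg/kg. Blood and brain were taken from groups of animals at several times after dosing, with n = 3 mice per time point, and compound levels were measured in plasma and brain. Exposure was expressed as AUC over 0.25–4 h. Concentrations at 4 h and 16 h are given as mean ± SD.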
# [2] = AUC (0.25 to 4 hrs) in CD1 mouse brain at 5 mg/kg, ip administered as single dose at 4 hrs; format: ADME, organism-based; parameters: time upper 4 hr, time lower 0.25 hr, dose 5 mg/kg, route intraperitoneal; summary of the method: as §1
# HEK293 [3] = experiment: Stabilization of microtubule in HEK293 cells assessed as increase in acetylated alpha-tubulin after 4 hrs by ELISA; format: cell-based; conditions: Homo sapiens
# Summary of the method: (§2)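 In HEK293 cells, microtubule stabilization was read as compound-induced elevation of acetylated α-tubulin. Compounds were tested across a concentration series that included 1, 10 and 100 nM, with n = 4 per condition. Values are given as mean ± SEM.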
# HEK293 [4] = experiment: Stabilization of microtubule in HEK293 cells assessed as increase in acetylated alpha-tubulin at 100 nM after 4 hrs by ELISA; format: cell-based; conditions: Homo sapiens; summary of the method: as §2
# [5] = Drug uptake in CD1 mouse brain at 5 mg/kg, ip administered as single dose at 16 hrs; format: ADME, organism-based; parameters: dose 5 mg/kg, route intraperitoneal; conditions: read-out: Drug uptake; summary of the method: as §1
# [6] = Drug uptake in CD1 mouse brain at 5 mg/kg, ip administered as single dose at 4 hrs; format: ADME, organism-based; parameters: dose 5 mg/kg, route intraperitoneal; conditions: read-out: Drug uptake; summary of the method: as §1
# [7] = Plasma concentration in CD1 mouse at 5 mg/kg, ip administered as single dose at 4 hrs; format: ADME, organism-based; parameters: dose 5 mg/kg, route intraperitoneal; summary of the method: as §1
# Plasma [8] = experiment: (§3) Plasma concentration in CD1 mouse at 5 mg/kg, ip administered as single dose at 16 hrs; format: ADME, organism-based; parameters: dose 5 mg/kg, route intraperitoneal; conditions: mouse, in vivo, 16 h, BLD = below limit of detection; summary of the method: as §1
# HEK293 [9] = experiment: Stabilization of microtubule in HEK293 cells assessed as increase in acetylated alpha-tubulin at 1to 10 nM after 4 hrs by ELISA; format: cell-based; conditions: Homo sapiens; summary of the method: as §2
# [10] = AUC (0.5 to 16 hrs) in CD1 mouse brain at 5 mg/kg, ip administered as single dose at 4 hrs; format: ADME, organism-based; parameters: time 0.5-16 hr, dose 5 mg/kg, route intraperitoneal
# [11] = as §3; format: ADME, organism-based; parameters: dose 5 mg/kg, route intraperitoneal; conditions: CD1, mouse, plasma; summary of the method: as §1
# Plasma [12] = experiment: Fraction unbound in CD1 mouse plasma at 5 mg/kg, ip dministered as single dose; format: ADME, organism-based; parameters: dose 5 mg/kg, route intraperitoneal; conditions: in vivo
# [13] = Fraction unbound in CD1 mouse brain at 5 mg/kg, ip administered as single dose; format: ADME, organism-based; parameters: dose 5 mg/kg, route intraperitoneal; conditions: in vivo
# Brain = experiment: Stabilization of microtubule brain in CD1 mouse assessed as increase in acetylated alpha-tubulin at 5 mg/kg, ip administered as single dose measured after 7 days relative to vehicle-treated control; format: functional, organism-based; parameters: dose 5 mg/kg
# Summary of the method: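 Wild-type mice received one i.p. dose of 5 mg/kg, with DMSO as vehicle control, and 3 mice per treatment. Brains were collected 7 days later and the acetylated α-tubulin to α-tubulin ratio was measured. The mean ratio of treated mice was normalized to that of vehicle-treated mice.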
SMILES,AUC(0-t) at 4 h [1],AUC(0-t) at 4 h [2],Activity (HEK293 [3]),Activity (HEK293 [4]),concentration at 16 h [5],concentration at 4 h [6],concentration at 4 h [7],Cp (Plasma [8]),Activity (HEK293 [9]),AUC(0-t) [10],concentration at 16 h [11],Fu (Plasma [12]),Fu [13],Activity (Brain)
C=C/C=C\[C@H](C)[C@H](OC(N)=O)[C@@H](C)[C@H](O)[C@@H](C)C/C(C)=C\[C@H](C)[C@@H](O)[C@@H](C)/C=C\[C@@H](O)C[C@@H]1OC(=O)[C@H](C)[C@@H](O)[C@H]1C [DISERMOLIDE],0.439 µM·h,0.112 µM·h,Dose-dependent effect,–,–,–,–,–,–,–,–,–,–,–
C/C1=C/C[C@@H](/C(C)=C/c2csc(C)n2)OC(=O)C[C@H](O)C(C)(C)C(=O)[C@H](C)[C@@H](O)[C@@H](C)CCC1 [EPOTHILONE D],–,–,Dose-dependent effect,Active,111 nM,161 nM,19 nM,BLD,–,–,–,–,–,–
C=C/C=C\[C@H](C)[C@@H]1OC(=O)/C=C\C=C\[C@@H](C)[C@@H](O)C[C@H](O)/C=C\[C@H](C)[C@H](O)[C@@H](C)C[C@@H](C)CC[C@@H](O)[C@@H]1C [DICTYOSTATIN],5.54 µM·h,–,Dose-dependent effect,–,383 nM,412 nM,83 nM,–,Active,6.25 µM·h,77 nM,0.9%,0.5%,Active
